{"data": "Assay results from different studies", "EGFR A750P/del747-749": "Epidermal growth factor receptor (EGFR, Homo sapiens, UniProt P00533, A750P/del747-749)", "EGFR G719C": "Epidermal growth factor receptor (EGFR, Homo sapiens, UniProt P00533, G719C)", "EGFR G719S": "Epidermal growth factor receptor (EGFR, Homo sapiens, UniProt P00533, G719S)", "EGFR L858R": "Epidermal growth factor receptor (EGFR, Homo sapiens, UniProt P00533, L858R)", "EGFR del752-759": "Epidermal growth factor receptor (EGFR, Homo sapiens, UniProt P00533, del752-759)", "EGFR T790M": "Epidermal growth factor receptor (EGFR, Homo sapiens, UniProt P00533, T790M)", "EGFR del747-752/P753S": "Epidermal growth factor receptor (EGFR, Homo sapiens, UniProt P00533, del747-752/P753S)", "EGFR del746-750": "Epidermal growth factor receptor (EGFR, Homo sapiens, UniProt P00533, del746-750)", "EGFR L858R/T790M": "Epidermal growth factor receptor (EGFR, Homo sapiens, UniProt P00533, L858R/T790M)", "note": "Compare with care: the assays were run in different laboratories."}
{"SMILES": "CCN1CCN(Cc2ccc(C(=O)Nc3ccc(C)c(Oc4ccc5c(c4)CC(=O)N5)c3)cc2C(F)(F)F)CC1", "target": "EGFR A750P/del747-749", "effect on": "binding", "technique": "competition with immobilised ligand", "tested at": "1 µM", "remaining binding": "100%"}
{"SMILES": "CCOC(=O)c1cc2cc(-c3cc(C(=O)NCc4ccc(C(=O)O)cc4)nn3C)ccc2[nH]1", "target": "EGFR G719C", "effect on": "cell-free assay", "technique": "competition with immobilised ligand", "tested at": "0.1 µM", "remaining binding": "100%"}
{"SMILES": "O=C(NCCCN1CCOCC1)c1ccc(Nc2ncc(Cl)c(-c3ccc(Cl)s3)n2)cc1", "target": "EGFR G719S", "effect on": "binding", "technique": "competition with immobilised ligand", "tested at": "1 µM", "remaining binding": "100%"}
{"SMILES": "CN(CCCC(F)(F)F)c1nccc(-c2cnn3ncccc23)n1", "target": "EGFR L858R", "effect on": "binding", "tested at": "1 µM", "remaining binding": "85%"}
{"SMILES": "O=C(Nc1c[nH]nc1C(=O)NC1CCNCC1)c1cc(F)cc(F)c1", "target": "EGFR A750P/del747-749", "effect on": "binding", "technique": "competition with immobilised ligand", "tested at": "1 µM", "remaining binding": "80%"}
{"SMILES": "CN1CCN(c2ccc(Nc3nccc(-c4cccc([N+](=O)[O-])c4)n3)cc2C(F)(F)F)CC1", "target": "EGFR G719C", "effect on": "binding", "tested at": "10 µM", "remaining binding": "69%"}
{"SMILES": "CN(C)c1ncc(F)c(-c2cnn3ncccc23)n1", "target": "EGFR del752-759", "effect on": "binding", "tested at": "1 µM", "remaining binding": "100%"}
{"SMILES": "CCOCCn1cc(C(=O)Nc2ccc(-n3nc(-c4cccnc4)cc3C(F)(F)F)cn2)ccc1=O", "target": "Epidermal growth factor receptor (EGFR, Homo sapiens, UniProt P00533, del747-750/T751S)", "effect on": "cell-free assay", "technique": "competition with immobilised ligand", "tested at": "1 µM", "remaining binding": "100%"}
{"SMILES": "O=C(NCC1CCOCC1)c1n[nH]cc1NC(=O)c1c(F)cccc1F", "target": "EGFR L858R", "effect on": "binding", "technique": "competition with immobilised ligand", "tested at": "1 µM", "remaining binding": "89%"}
{"SMILES": "COc1cnc(Nc2cccc(S(N)(=O)=O)c2)nc1N1CCN(c2ccccc2)CC1", "target": "EGFR T790M", "effect on": "binding", "technique": "competition with immobilised ligand", "tested at": "1 µM", "remaining binding": "72%"}
{"SMILES": "CSc1cccnc1N1CCN(Cc2nc3ccccc3[nH]2)CC1", "target": "EGFR T790M", "effect on": "cell-free assay", "technique": "competition with immobilised ligand", "tested at": "1 µM", "remaining binding": "85%"}
{"SMILES": "O=C(c1ccc(Nc2ncc(Cl)c(-c3cc4ccccc4s3)n2)cc1)N1CCC(N2CCCC2)CC1", "target": "EGFR G719C", "effect on": "binding", "technique": "competition with immobilised ligand", "tested at": "1 µM", "remaining binding": "88%"}
{"SMILES": "c1cncc(-c2cccc(Nc3nccc(NC4CCCCC4)n3)c2)c1", "target": "EGFR del752-759", "effect on": "binding", "technique": "competition with immobilised ligand", "tested at": "10 µM", "remaining binding": "69%"}
{"SMILES": "Cn1nc(C(F)(F)F)cc1-c1cnc(N2CCc3cc(S(=O)(=O)Nc4c(F)cc(Cl)cc4F)cc(N4CCCC4=O)c32)nc1", "target": "EGFR del747-752/P753S", "effect on": "cell-free assay", "technique": "competition with immobilised ligand", "tested at": "1 µM", "remaining binding": "100%"}
{"SMILES": "COc1cnc(Nc2cccc(S(N)(=O)=O)c2)nc1N1CCN(c2ccccc2)C(=O)C1", "target": "EGFR G719S", "effect on": "binding", "technique": "competition with immobilised ligand", "tested at": "1 µM", "remaining binding": "100%"}
{"SMILES": "CN(C)c1nccc(-c2cnn3ncccc23)n1", "target": "EGFR G719C", "effect on": "binding", "tested at": "1 µM", "remaining binding": "100%"}
{"SMILES": "COc1ncc2cc3ccccc3nc2c1C#N", "target": "EGFR L858R", "effect on": "cell-free assay", "technique": "competition with immobilised ligand", "tested at": "5 µM", "remaining binding": "99%"}
{"SMILES": "Cc1noc([C@H]2C[C@@H](c3ccc(C(F)(F)F)cc3)CN(C(=O)N3CCS(=O)(=O)C3)C2)n1", "target": "EGFR del747-752/P753S", "effect on": "cell-free assay", "technique": "competition with immobilised ligand", "tested at": "1 µM", "remaining binding": "78%"}
{"SMILES": "O=C(NCCCN1CCOCC1)c1ccc(Nc2nccc(-c3cc4ccccc4s3)n2)cc1", "target": "EGFR del746-750", "effect on": "binding", "technique": "competition with immobilised ligand", "tested at": "1 µM", "remaining binding": "100%"}
{"SMILES": "CNCc1ccccc1-c1csc([C@H](C)Nc2nc(C)nc3cc(OC)c(OC)cc23)c1", "target": "EGFR G719C", "effect on": "cell-free assay", "technique": "competition with immobilised ligand", "tested at": "1 µM", "remaining binding": "85%"}
{"SMILES": "O=C(c1ccc(Nc2nccc(-c3cc4ccccc4s3)n2)cc1)N1CCC(N2CCCC2)CC1", "target": "EGFR T790M", "effect on": "binding", "technique": "competition with immobilised ligand", "tested at": "1 µM", "remaining binding": "67%"}
{"SMILES": "CC1CCCN1c1nccc(-c2cnn3ncccc23)n1 (stereo not shown)", "target": "EGFR L858R/T790M", "effect on": "binding", "tested at": "1 µM", "remaining binding": "100%"}
{"SMILES": "CNC(=O)[C@@H]1CC[C@@H](n2c(-c3ccc4cnccc4c3)nc3ccc(C(=O)NCc4cccc(C(N)=O)c4)cc32)C1", "target": "EGFR G719C", "effect on": "binding", "technique": "competition with immobilised ligand", "tested at": "1 µM", "remaining binding": "100%"}
{"SMILES": "Nc1ncc2c(n1)-c1c([nH]c3ccc(C#CC4CC4)cc13)CCCC2", "target": "EGFR del752-759", "effect on": "binding", "technique": "competition with immobilised ligand", "tested at": "1 µM", "remaining binding": "100%"}
{"SMILES": "CN1CCN(c2ccc(Nc3nccc(-c4ccccc4)n3)cc2C(F)(F)F)CC1", "target": "EGFR del746-750", "effect on": "binding", "tested at": "10 µM", "remaining binding": "56%"}
{"SMILES": "COc1ccnn2ncc(-c3ccnc(N(C)C)n3)c12", "target": "EGFR del746-750", "effect on": "binding", "tested at": "1 µM", "remaining binding": "97%"}
{"SMILES": "C[C@H](c1ccc(F)cc1)N(Cc1cccc(C(=O)O)c1)C(=O)c1cnc2ccccc2c1", "target": "EGFR G719S", "effect on": "cell-free assay", "technique": "competition with immobilised ligand", "tested at": "1 µM", "remaining binding": "100%"}
{"SMILES": "C[C@@H]1CCN(c2nccc(-c3cnn4ncccc34)n2)C1", "target": "Epidermal growth factor receptor (EGFR, Homo sapiens, UniProt P00533)", "effect on": "binding", "tested at": "1 µM", "remaining binding": "100%"}
{"SMILES": "O=C(c1ccc(Nc2ncc(Cl)c(-c3ccc(Cl)s3)n2)cc1)N1CCC(N2CCCC2)CC1", "target": "EGFR L858R", "effect on": "binding", "technique": "competition with immobilised ligand", "tested at": "1 µM", "remaining binding": "72%"}
{"SMILES": "N[C@H]1CCN(c2nccc(-c3cnn4ncccc34)n2)C1", "target": "EGFR L858R/T790M", "effect on": "binding", "tested at": "1 µM", "remaining binding": "89%"}
{"SMILES": "CC(=O)C1=C(C)N(c2cccc(C(F)(F)F)c2)C(=O)N[C@@H]1c1ccc(C#N)nc1", "target": "EGFR G719C", "effect on": "cell-free assay", "technique": "competition with immobilised ligand", "tested at": "1 µM", "remaining binding": "100%"}
